Measurements reported in ChEMBL document CHEMBL1125415, “Antihyperglycemic activity of novel substituted 3H-1,2,3,5-oxathiadiazole 2-oxides” (1992).

Key:
Mus musculus [1] = assay: Antihyperglycemic activity in mice at a dose of 20 mg/kg; assay type: functional
Method in brief: (§1)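 Diabetic db/db mice, after exclusion of the five most extreme baseline glucose values, randomized into groups of equal mean plasma glucose, 4-6 per group. Oral dosing in 2% Tween 80/saline on afternoons of days 1-3 (fed), and day 4 after 3 h fast. Plasma glucose at 2 and 4 h post-dose; mean expressed as % change from day-1 baseline versus vehicle; ANOVA with one-sided Dunnett's test.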

Mus musculus [2] = assay: Antihyperglycemic activity in mice at a dose of 100 mg/kg; assay type: functional; method in brief: as §1

SMILES | Decrease (Mus musculus [1]) [%] | Decrease (Mus musculus [2]) [%]
O=S1NC(CC2=Cc3ccccc3CC2)=NO1 (stereo not given) | -23 | -53
Cc1ccc2occ(CC3=NOS(=O)N3)c2c1 (stereo not given) | <-15 | -42
O=S1NC(Cc2coc3ccc(Br)cc23)=NO1 (stereo not given) | <-15 | <15
O=S1NC(Cc2coc3c(Cl)cc(Cl)cc23)=NO1 (stereo not given) | <-15 | -29
O=S1NC(Cc2c[nH]c3ccc(Br)cc23)=NO1 (stereo not given) | -22 | -30
O=S1NC(CC2CCc3ccccc3C2)=NO1 (stereo not given) | <-15 | -22
O=S1NC(Cc2cc3cc(Cl)ccc3o2)=NO1 (stereo not given) | <-15 | -23
CC(C)(C)c1ccc(CC2=NOS(=O)N2)cc1 (stereo not given) | <-15 | <15
Cc1ccc(CC2=NOS(=O)N2)cc1C (stereo not given) | <-15 | <15
O=S1NC(Cc2cc3cc(Br)ccc3s2)=NO1 (stereo not given) | -20 | -29
O=S1NC(Cc2coc3ccccc23)=NO1 (stereo not given) | <-15 | -28
O=S1NC(Cc2ccc3ccccc3c2)=NO1 (stereo not given) | -37 | -63
O=S1NC(CC2=C(Cl)c3ccccc3CC2)=NO1 (stereo not given) | -27 | –
O=S1NC(Cc2ccc3c(c2)CCCC3)=NO1 (stereo not given) | <-15 | <15
O=S1NC(Cc2ccc(Br)cc2F)=NO1 (stereo not given) | -17 | -28
O=S1NC(Cc2cc3ccccc3s2)=NO1 (stereo not given) | <-15 | -42
O=S1NC(Cc2cc3ccc(F)cc3o2)=NO1 (stereo not given) | <-15 | -18

SMILES | Decrease (Mus musculus [1]) [%] | Decrease (Mus musculus [2]) [%]
O=S1NC(CC2CCc3ccccc32)=NO1 (stereo not given) | <-15 | <15
O=S1NC(Cc2cc3cc(F)ccc3o2)=NO1 (stereo not given) | <-15 | -25
O=S1NC(Cc2cccc(C(F)(F)F)c2)=NO1 (stereo not given) | <-15 | -34
O=S1NC(Cc2cc3cc(Cl)ccc3s2)=NO1 (stereo not given) | <-15 | -24
O=S1NC(Cc2coc3c(Cl)cccc23)=NO1 (stereo not given) | -26 | -54
O=S1NC(Cc2cc3ccccc3o2)=NO1 (stereo not given) | <-15 | <15
O=S1NC(Cc2ccc(OCCc3ccccc3)cc2)=NO1 (stereo not given) | <-15 | -56
O=S1NC(Cc2coc3ccc(Cl)cc23)=NO1 (stereo not given) | <-15 | –
O=S1NC(Cc2cc3cc(F)ccc3s2)=NO1 (stereo not given) | <-15 | <15
O=S1NC(Cc2ccc3c(c2)CCC3)=NO1 (stereo not given) | <-15 | <15
O=S1NC(Cc2ccc(OCc3ccccc3)cc2)=NO1 (stereo not given) | – | <-15
O=S1NC(Cc2ccc(-c3ccccc3)cc2)=NO1 (stereo not given) | <-15 | <15
O=S1NC(Cc2csc3ccccc23)=NO1 (stereo not given) | <-15 | -30
O=S1NC(Cc2coc3cc(Cl)ccc23)=NO1 (stereo not given) | <-15 | -22
O=S1NC(Cc2cccc(Cl)c2)=NO1 (stereo not given) | <-15 | -40
O=S1NC(Cc2c[nH]c3ccccc23)=NO1 (stereo not given) | <-15 | -22
CC1(COc2ccc(CC3SC(=O)NC3=O)cc2)CCCCC1 (stereo not given) [CIGLITAZONE] | <-15 | -29
